Data: ChEMBL document CHEMBL2046302, “Fused tricyclic indoles as S1P₁ agonists with robust efficacy in animal models of autoimmune disease” (Bioorg Med Chem Lett, 2012)
Values belong to the compound of their own block, whether it stands above or below them. The source made the active and inactive calls. No cut-off for these calls is given here.

Experiments:
[1] = target: T1, Sphingosine 1-phosphate receptor 1 (Homo sapiens, UniProt P21453); assay: Agonist activity against human S1P1 assessed as accumulation of cAMP by HTRF assay; assay type: functional
Method in brief: (§1)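 Agonist EC50 was read from a cAMP HTRF assay run on human, rat and mouse S1P1. Response was scaled against S1P, and values are the mean of three or more replicates.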

Rattus norvegicus [2] = assay: Immunosuppressant activity in collagen-induced Lewis rat arthritis model assessed as reduction in joint inflammation at 0.075 mg/kg, po qd; assay type: functional, organism-based; parameters: dose 0.075 mg/kg
Mus musculus [3] = assay: Immunosuppressant activity in BALB/c mouse assessed as reduction in circulating lymphocyte at 6 mg/kg, po measured after 5 hrs; assay type: functional, organism-based; parameters: dose 6 mg/kg
Method in brief: (§2)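 BALB/c mice were dosed orally as a suspension in 0.5% methyl cellulose, at 6 mg/kg or 1.0 mg/kg. Circulating lymphocytes were followed over time, with readings at 5 h and 24 h.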

Mus musculus [4] = assay: Immunosuppressant activity in BALB/c mouse assessed as reduction in circulating lymphocyte at 6 mg/kg, po measured up to 24 hrs; assay type: functional, organism-based; parameters: dose 6 mg/kg; method in brief: as §2
Mus musculus [5] = assay: Immunosuppressant activity in BALB/c mouse assessed as reduction in circulating lymphocyte at 30 mg/kg, po measured at 24 hrs; assay type: functional, organism-based; parameters: dose 30 mg/kg
[6] = target: Sphingosine 1-phosphate receptor 2 (Homo sapiens, UniProt O95136); assay: Agonist activity against human S1P2 by beta arrestin recruitment assay; assay type: functional
Method in brief: (§3)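 Agonist EC50 at human S1P1 through S1P5 was measured by β-arrestin recruitment. Values are the mean of three or more replicates.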

[7] = target: Sphingosine 1-phosphate receptor 1 (Rattus norvegicus, UniProt P48303); assay: Agonist activity against rat S1P1 assessed as accumulation of cAMP by HTRF assay; assay type: functional; method in brief: as §1
[8] = target: Sphingosine 1-phosphate receptor 1 (Mus musculus, UniProt O08530); assay: Agonist activity against mouse S1P1 assessed as accumulation of cAMP by HTRF assay; assay type: functional; method in brief: as §1
[9] = target: T1, Sphingosine 1-phosphate receptor 1; assay: Agonist activity against human S1P1 by beta arrestin recruitment assay; assay type: functional; method in brief: as §3
[10] = target: Sphingosine 1-phosphate receptor 3 (Homo sapiens, UniProt Q99500); assay: Agonist activity against human S1P3 by beta arrestin recruitment assay; assay type: functional; method in brief: as §3
[11] = target: T2, Sphingosine 1-phosphate receptor 4 (Homo sapiens, UniProt O95977); assay: Agonist activity against human S1P4 by beta arrestin recruitment assay; assay type: functional; method in brief: as §3
T2 sequence (O95977 whole entry): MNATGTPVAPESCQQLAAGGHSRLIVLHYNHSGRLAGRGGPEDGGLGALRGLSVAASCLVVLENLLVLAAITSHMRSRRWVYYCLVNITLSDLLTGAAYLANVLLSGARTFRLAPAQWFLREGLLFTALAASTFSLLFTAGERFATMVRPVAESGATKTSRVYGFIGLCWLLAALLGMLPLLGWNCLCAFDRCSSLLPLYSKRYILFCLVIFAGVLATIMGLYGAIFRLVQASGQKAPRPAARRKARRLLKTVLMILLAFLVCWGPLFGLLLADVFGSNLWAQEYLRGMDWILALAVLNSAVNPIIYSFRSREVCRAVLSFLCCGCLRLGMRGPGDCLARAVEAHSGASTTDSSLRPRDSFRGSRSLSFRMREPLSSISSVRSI

[12] = target: Sphingosine 1-phosphate receptor 5 (Homo sapiens, UniProt Q9H228); assay: Agonist activity against human S1P5 by beta arrestin recruitment assay; assay type: functional; method in brief: as §3
Mus musculus [13] = assay: Immunosuppressant activity in autoimmune encephalomyelitis C57B1/6 mouse model assessed as reduction in disease score at 1 mg/kg, po qd administered on day 3 post challenge; assay type: functional, organism-based; parameters: dose 1 mg/kg
Method in brief: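 Oral dosing once daily in 0.5% methylcellulose began on day 3. Signs of disease were monitored daily and graded on a 1–5 scale, from limp tail or hind-limb weakness (1) to death (5).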

Rattus norvegicus [14] = assay: Immunosuppressant activity in collagen-induced Lewis rat arthritis model assessed as reduction in joint inflammation at 1 mg/kg, po qd; assay type: functional, organism-based; parameters: dose 1 mg/kg
Rattus norvegicus [15] = assay: Toxicity in telemeterized Charles-River Sprague-Dawley rat assessed as reduction in heart rate at 3 mg/kg, po measured over 20 hrs; assay type: organism-based; parameters: dose 3 mg/kg, route oral; settings: in vivo
Method in brief: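 Telemeterized Charles River Sprague–Dawley rats received 3 or 30 mg/kg orally as a suspension in 0.5% methyl cellulose, with vehicle-treated and positive-control groups. Heart rate was recorded hourly over 20 h.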

T1 sequence (P21453 whole entry): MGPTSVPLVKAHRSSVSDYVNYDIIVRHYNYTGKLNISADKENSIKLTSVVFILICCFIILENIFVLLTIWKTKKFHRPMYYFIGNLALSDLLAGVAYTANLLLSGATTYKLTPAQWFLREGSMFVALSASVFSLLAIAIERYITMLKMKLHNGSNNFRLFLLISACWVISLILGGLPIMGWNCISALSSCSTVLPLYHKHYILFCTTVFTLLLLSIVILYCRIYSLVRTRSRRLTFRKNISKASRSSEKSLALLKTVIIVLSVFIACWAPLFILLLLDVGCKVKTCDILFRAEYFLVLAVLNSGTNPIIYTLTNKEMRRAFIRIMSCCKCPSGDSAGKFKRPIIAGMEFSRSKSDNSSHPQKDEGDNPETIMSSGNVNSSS
Chain of Sphingosine 1-phosphate receptor 2 (O95136 whole entry): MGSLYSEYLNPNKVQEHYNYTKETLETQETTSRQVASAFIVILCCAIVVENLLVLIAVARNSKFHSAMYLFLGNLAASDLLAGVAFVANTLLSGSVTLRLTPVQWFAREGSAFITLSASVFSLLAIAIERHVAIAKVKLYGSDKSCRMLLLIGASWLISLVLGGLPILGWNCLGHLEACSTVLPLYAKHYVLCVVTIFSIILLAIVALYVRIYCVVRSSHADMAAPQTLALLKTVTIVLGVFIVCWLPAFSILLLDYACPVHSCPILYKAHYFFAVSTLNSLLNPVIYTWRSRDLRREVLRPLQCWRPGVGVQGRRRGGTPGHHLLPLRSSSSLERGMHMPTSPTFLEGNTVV
Chain of Sphingosine 1-phosphate receptor 5 (Q9H228 whole entry): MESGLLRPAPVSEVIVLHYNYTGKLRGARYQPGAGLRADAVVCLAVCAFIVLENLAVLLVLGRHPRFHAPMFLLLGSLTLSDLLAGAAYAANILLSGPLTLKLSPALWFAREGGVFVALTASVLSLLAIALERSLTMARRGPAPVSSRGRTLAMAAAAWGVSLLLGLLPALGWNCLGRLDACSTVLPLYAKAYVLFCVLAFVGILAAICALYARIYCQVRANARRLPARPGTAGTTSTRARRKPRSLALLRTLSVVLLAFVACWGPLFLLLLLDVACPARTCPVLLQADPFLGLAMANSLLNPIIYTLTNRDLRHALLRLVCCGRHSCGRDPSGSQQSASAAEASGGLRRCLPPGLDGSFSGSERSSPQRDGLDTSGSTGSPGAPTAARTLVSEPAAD
Chain of Sphingosine 1-phosphate receptor 1 (Rattus norvegicus, UniProt P48303) (P48303 whole entry): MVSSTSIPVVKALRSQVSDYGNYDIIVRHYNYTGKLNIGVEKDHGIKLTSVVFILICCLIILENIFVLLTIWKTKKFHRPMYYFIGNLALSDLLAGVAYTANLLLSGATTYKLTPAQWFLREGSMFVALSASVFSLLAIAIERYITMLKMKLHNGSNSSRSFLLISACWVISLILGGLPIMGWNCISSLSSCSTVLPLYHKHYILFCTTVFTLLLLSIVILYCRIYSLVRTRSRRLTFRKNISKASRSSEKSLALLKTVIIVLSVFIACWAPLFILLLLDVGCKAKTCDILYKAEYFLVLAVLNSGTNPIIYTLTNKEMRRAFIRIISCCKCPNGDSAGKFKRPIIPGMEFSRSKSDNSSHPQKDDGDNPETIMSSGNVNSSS
Chain of Sphingosine 1-phosphate receptor 1 (Mus musculus, UniProt O08530) (O08530 whole entry): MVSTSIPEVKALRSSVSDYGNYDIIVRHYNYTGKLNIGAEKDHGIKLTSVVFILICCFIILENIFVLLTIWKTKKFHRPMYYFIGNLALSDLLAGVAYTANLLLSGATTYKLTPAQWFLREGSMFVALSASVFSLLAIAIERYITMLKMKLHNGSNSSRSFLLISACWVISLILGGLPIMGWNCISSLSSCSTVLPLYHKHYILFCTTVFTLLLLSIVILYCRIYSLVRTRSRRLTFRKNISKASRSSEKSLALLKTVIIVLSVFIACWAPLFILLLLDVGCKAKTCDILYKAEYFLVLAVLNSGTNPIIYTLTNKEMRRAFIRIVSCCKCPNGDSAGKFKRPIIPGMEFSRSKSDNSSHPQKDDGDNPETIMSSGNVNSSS
Chain of Sphingosine 1-phosphate receptor 3 (Q99500 whole entry): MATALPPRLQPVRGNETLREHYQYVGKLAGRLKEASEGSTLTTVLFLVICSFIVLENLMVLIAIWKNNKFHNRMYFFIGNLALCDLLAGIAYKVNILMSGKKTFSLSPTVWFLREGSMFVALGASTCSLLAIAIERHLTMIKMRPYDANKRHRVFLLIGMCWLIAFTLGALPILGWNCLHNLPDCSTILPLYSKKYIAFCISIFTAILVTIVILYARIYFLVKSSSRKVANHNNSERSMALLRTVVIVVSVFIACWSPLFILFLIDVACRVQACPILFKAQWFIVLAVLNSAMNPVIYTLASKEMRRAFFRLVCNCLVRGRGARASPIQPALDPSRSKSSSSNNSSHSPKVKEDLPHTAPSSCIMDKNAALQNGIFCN

SMILES: COc1cc(C#N)cc(-c2nc(-c3ccc4c(c3)cc3n4CCC3CC(=O)O)no2)c1 (racemic)
EC50 [1]: 4.6 nM

SMILES: CC(C)Oc1ccc(-c2nc(-c3ccc4c(c3)cc3n4CCC3CC(=O)O)no2)cc1C#N (racemic)
EC50 [1]: 0.61 nM

SMILES: COc1ccc(-c2nc(-c3ccc4c(c3)cc3n4CCC3CC(=O)O)no2)cc1C#N (racemic)
EC50 [1]: 2.9 nM

SMILES: CN(Cc1cnc2nc(N)nc(N)c2n1)c1ccc(C(=O)N[C@@H](CCC(=O)O)C(=O)O)cc1
Activity (Rattus norvegicus [2]): Active

SMILES: N#Cc1cc(OC(F)(F)F)cc(-c2nc(-c3ccc4[nH]c5c(c4c3)CCC5CC(=O)O)no2)c1 (single isomer, unassigned)
Activity (Mus musculus [3]): Active
Activity (Mus musculus [4]): Active
Activity (Mus musculus [5]): Active

SMILES: N#Cc1cc(OC(F)(F)F)cc(-c2nc(-c3ccc4c(c3)cc3n4CCC3CC(=O)O)no2)c1 (racemic)
EC50 [1]: 0.25 nM

SMILES: CCCCCCCCc1ccc(CCC(N)(CO)CO)cc1 [FINGOLIMOD]
Activity (Mus musculus [13]): Active
Activity (Rattus norvegicus [14]): Active
Activity (Rattus norvegicus [15]): Toxic

Further lines, results first:

EC50 [1]: 157 nM
SMILES: COc1cc(C#N)cc(-c2nc(-c3ccc4[nH]c5c(c4c3)CCC5CC(=O)O)no2)c1 (racemic)

EC50 [1]: 7.5 nM
SMILES: CC(C)Oc1ccc(-c2nc(-c3ccc4[nH]c5c(c4c3)CCC5CC(=O)O)no2)cc1C#N (racemic)

EC50 [1]: 1.73 nM
EC50 [6]: > 100000 nM
EC50 [7]: 1.4 nM
EC50 [8]: 8.3 nM
EC50 [9]: 55 nM
EC50 [10]: > 100000 nM
EC50 [11]: 239 nM
EC50 [12]: 11 nM
SMILES: N#Cc1cc(OC(F)(F)F)cc(-c2nc(-c3ccc4[nH]c5c(c4c3)CCC5CC(=O)O)no2)c1 (stereo in doubt; 17a)
